As usually defined, the IC50 is the concentration needed to halve the response being measured. A low value points to greater potency. For orientation: inhibition means the share of the control response that was lost under treatment.

The text below walks through data of ChEMBL document CHEMBL4196061, “Novel topoisomerase I inhibitors. Syntheses and biological evaluation of phosphorus substituted quinoline derivates with antiproliferative activity” (Eur J Med Chem, 2018).

One assay deals with SK-OV-3. Nature of the assay: Antiproliferative activity against human SKOV3 cells after 48 hrs by CCK-8 assay. It counts as functional, cell-based. To be noted: SK-OV-3, 48 h. An outline of the steps:
(§1)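 Cells seeded at 2-4 x 10^3 per well and grown overnight in 0.1 mL medium with 10% FBS at 37 °C under 5% CO2. Drugs were added on day 2 and cells incubated 48 h. CCK-8 was then added for 2 h at 37 °C and absorbance read at 450 nm. IC50 values were reported.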
(Formazan colour is commonly taken as a measure of viable cells.)

Another assay concerns A549. Nature of the assay: Antiproliferative activity against human A549 cells after 48 hrs by CCK-8 assay. It counts as functional, cell-based. To be noted: A549, 48 h. An outline of the steps:
as §1

The test system of another assay is HEK293. The assay can be described thus: Antiproliferative activity against human HEK293 cells after 48 hrs by CCK-8 assay. To be noted: HEK293, 48 h.
A further assay relates to MRC5. The assay can be described thus: Antiproliferative activity against human MRC5 cells after 48 hrs by CCK-8 assay. Type of assay: cell-based. To be noted: MRC5, 48 h. In short, it runs like this:
as §1

Assay [1] addresses T1, DNA topoisomerase 1 (Homo sapiens) (UniProt P11387).
T1 sequence (whole entry): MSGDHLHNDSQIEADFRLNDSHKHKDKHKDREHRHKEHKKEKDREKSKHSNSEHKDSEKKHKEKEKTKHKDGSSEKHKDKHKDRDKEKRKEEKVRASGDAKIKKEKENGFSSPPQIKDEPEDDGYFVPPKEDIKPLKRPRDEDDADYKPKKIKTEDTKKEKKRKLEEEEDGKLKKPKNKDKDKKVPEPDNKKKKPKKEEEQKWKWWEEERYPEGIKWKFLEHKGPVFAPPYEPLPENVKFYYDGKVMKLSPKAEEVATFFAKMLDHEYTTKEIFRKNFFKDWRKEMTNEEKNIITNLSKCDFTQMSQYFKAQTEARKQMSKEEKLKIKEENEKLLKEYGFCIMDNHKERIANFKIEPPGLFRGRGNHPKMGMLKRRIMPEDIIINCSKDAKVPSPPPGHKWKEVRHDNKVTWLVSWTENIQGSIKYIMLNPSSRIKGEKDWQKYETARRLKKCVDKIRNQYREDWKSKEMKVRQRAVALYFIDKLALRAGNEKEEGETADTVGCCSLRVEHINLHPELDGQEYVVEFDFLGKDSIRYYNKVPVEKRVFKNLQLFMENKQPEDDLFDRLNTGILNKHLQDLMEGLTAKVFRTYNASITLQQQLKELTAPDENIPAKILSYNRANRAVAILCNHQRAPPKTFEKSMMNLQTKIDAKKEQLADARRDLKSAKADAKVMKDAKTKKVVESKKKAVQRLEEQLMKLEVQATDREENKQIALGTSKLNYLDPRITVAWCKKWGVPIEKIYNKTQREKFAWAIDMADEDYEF
Nature of the assay: Inhibition of recombinant human topoisomerase 1-mediated DNA relaxation expressed in Saccharomyces cerevisiae TopI null strain RS190 at 80 uM using negatively supercoiled pUC18 as substrate pretreated with enzyme for 15 mins followed by substrate addition measured after 1 min by agarose gel electrophoresis. An outline of the steps: (§2)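 Human TopI was expressed from pHT143 (GAL promoter) in yeast RS190 and affinity-purified. Reactions used 110 ng/µL TopI and 0.5 µg supercoiled pUC18 in 20 µl buffer (20 mM Tris–HCl, 0.1 mM Na2EDTA, 10 mM MgCl2, 50 µg/mL acetylated BSA, 150 mM KCl, pH 7.5). Drug was mixed with enzyme before DNA was added, and reactions were stopped with SDS. Products were resolved on 1% agarose in TBE and stained with gel red.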

Assay [2] addresses T1, DNA topoisomerase 1 (Homo sapiens). Nature of the assay: Inhibition of recombinant human topoisomerase 1-mediated DNA relaxation expressed in Saccharomyces cerevisiae TopI null strain RS190 at 80 uM using negatively supercoiled pUC18 as substrate pretreated with enzyme for 15 mins followed by substrate addition measured after 15 secs by agarose gel electrophoresis. An outline of the steps:
as §2

The target is the same in assay [3]. Nature of the assay: Inhibition of recombinant human topoisomerase 1-mediated DNA relaxation expressed in Saccharomyces cerevisiae TopI null strain RS190 at 80 uM using negatively supercoiled pUC18 as substrate pretreated with enzyme for 15 mins followed by substrate addition measured after 3 mins by agarose gel electrophoresis. In short, it runs like this: as §2

Each structure is given as a SMILES string.

Consider `COc1ccccc1[C@@H]1C[C@H](c2ccccc2)c2cccc(P(=O)(c3ccccc3)c3ccccc3)c2N1`, for which the IC50 in the assay on SK-OV-3 was more than 50 µM; in the assay with A549 it was 0.21 µM; in the assay with HEK293, 16.3 µM; in the assay with MRC5, more than 50 µM.

Regarding `O=P(c1ccccc1)(c1ccccc1)c1cccc2c1N[C@H](c1cccc3ccccc13)C[C@@H]2c1ccccc1`, the inhibition in assay [1] is 63%; in assay [2], 63%; in assay [3] it was 45%. For the same molecule, the IC50 in the assay with SK-OV-3 was more than 50 µM; with A549 it was 3.57 µM; in the assay on HEK293 it was more than 50 µM; in the assay with MRC5 it was more than 50 µM.

As to `O=P(c1ccccc1)(c1ccccc1)c1cccc2c(-c3ccccc3)cc(-c3ccc(C(F)(F)F)cc3)nc12`, the inhibition in assay [1] turned out to be 28%; in assay [2], 31%; in assay [3], 28%. The half-maximal inhibitory concentration (IC50) with SK-OV-3 was 15.2 µM; in the assay with A549, 1.03 µM; with HEK293 it was 19.4 µM; in the assay on MRC5, more than 50 µM.

Regarding `S=P(c1ccccc1)(c1ccccc1)c1cccc2c(-c3ccccc3)cc(-c3ccccc3)nc12`, the results for the inhibition in assay [1], in assay [2] and in assay [3] were 60%, 75% and 24%, respectively. In addition, the IC50 with SK-OV-3, in the assay with A549, with HEK293 and with MRC5 was more than 50 µM in each case.

For the molecule `O=P(c1ccccc1)(c1ccccc1)c1cccc2c1N[C@H](c1ccc(F)cc1)C[C@@H]2c1ccc(F)cc1`, the inhibition in assay [1] stood at 50%; in assay [2], 54%; in assay [3], 45%. Besides, the IC50 in the assay on SK-OV-3 was 17.8 µM; in the assay with A549, 0.25 µM; with HEK293 it was 23.9 µM; with MRC5 it was more than 50 µM.

In the case of `FC(F)(F)c1ccc([C@@H]2C[C@H](c3ccccc3)c3cccc(P(=S)(c4ccccc4)c4ccccc4)c3N2)cc1`, the inhibition in assay [1] came to 17%; in assay [2], 20%; in assay [3], 17%. The half-inhibitory concentration (IC50) is more than 50 µM with SK-OV-3, 0.22 µM in the assay with A549, more than 50 µM in the assay with HEK293 and more than 50 µM in the assay with MRC5.

Turning to `O=P(c1ccccc1)(c1ccccc1)c1cccc2c(-c3ccc(F)cc3)cc(-c3ccc(F)cc3)nc12`, the inhibition was 50% in assay [1], 50% in assay [2] and 13% in assay [3]. For the same molecule, the IC50 is 6.77 µM with SK-OV-3, 3.82 µM with A549, 12.5 µM with HEK293 and more than 50 µM in the assay with MRC5.

For `O=P(c1ccccc1)(c1ccccc1)c1cccc2c(-c3ccccc3)cc(-c3cccc4ccccc34)nc12`, the inhibition in assay [1] turned out to be 87%; in assay [2], 89%; in assay [3], 65%. In addition, the IC50 in the assay on SK-OV-3 is more than 50 µM; with A549 it was 6.32 µM; in the assay on HEK293, 54.4 µM; in the assay with MRC5, more than 50 µM.

Turning to `O=P(c1ccccc1)(c1ccccc1)c1cccc2c(-c3ccccc3)cc(-c3ccccn3)nc12`, the inhibition stood at 52% in assay [1], 58% in assay [2] and 11% in assay [3]. Moreover, the IC50 is 17.3 µM with SK-OV-3, 2.93 µM in the assay on A549, 12 µM in the assay on HEK293 and more than 50 µM with MRC5.

Take `Cc1ccc(-c2cc(-c3ccccc3)nc3c(P(=O)(c4ccccc4)c4ccccc4)cccc23)cc1`: the inhibition in assay [1] worked out at 7%; in assay [2], 7%; in assay [3], 5%. The IC50 in the assay with SK-OV-3 is 17.4 µM; in the assay on A549, 7.65 µM; in the assay on HEK293, 8.97 µM; with MRC5, more than 50 µM.

For `Cc1ccc([C@H]2C[C@@H](c3ccccc3)Nc3c2cccc3P(=O)(c2ccccc2)c2ccccc2)cc1`, the inhibition was determined as 25% in assay [1], 28% in assay [2] and 12% in assay [3]. Moreover, the IC50 in the assay on SK-OV-3 is more than 50 µM; in the assay on A549 it was 1.2 µM; in the assay with HEK293 it was 28 µM; in the assay on MRC5, more than 50 µM.

In the case of `FC(F)(F)c1ccc([C@@H]2C[C@H](c3ccccc3)c3cccc(P(c4ccccc4)c4ccccc4)c3N2)cc1`, the results for the inhibition in assay [1], in assay [2] and in assay [3] were 61%, 61% and 59%, respectively. The 50% inhibitory concentration (IC50) with SK-OV-3 was more than 50 µM; in the assay on A549, 16.2 µM; with HEK293 it was more than 50 µM; with MRC5, more than 50 µM.

As for `O=P(c1ccccc1)(c1ccccc1)c1cccc2c1N[C@H](c1ccc(C(F)(F)F)cc1)C[C@@H]2c1ccccc1`, the inhibition in assay [1] worked out at 56%; in assay [2] it was 61%; in assay [3] it was 16%. The IC50 in the assay with SK-OV-3 is more than 50 µM; in the assay with A549, 0.5 µM; in the assay with HEK293, 28 µM; in the assay on MRC5, more than 50 µM.

As for `O=P(c1ccccc1)(c1ccccc1)c1cccc2c(-c3ccccc3)cc(-c3ccccc3)nc12`, the inhibition in assay [1] is 57%; in assay [2], 57%; in assay [3] it was 8%. The half-maximal inhibitory concentration (IC50) is 14.5 µM in the assay on SK-OV-3, 1.21 µM in the assay on A549, 13.8 µM with HEK293 and more than 50 µM in the assay with MRC5.

Turning to `O=P(c1ccccc1)(c1ccccc1)c1cccc2c1N[C@H](c1ccc(F)cc1)C[C@@H]2c1ccccc1`, the inhibition amounted to 50% in assay [1], 55% in assay [2] and 16% in assay [3]. The concentration for half-maximal inhibition (IC50) in the assay with SK-OV-3 is 24.1 µM; in the assay with A549 it was 2.69 µM; in the assay with HEK293 it was 26.5 µM; in the assay on MRC5 it was more than 50 µM.

For `Fc1ccc([C@@H]2C[C@H](c3ccccc3)c3cccc(P(=S)(c4ccccc4)c4ccccc4)c3N2)cc1F`, the inhibition in assay [1] was determined as 50%; in assay [2], 57%; in assay [3], 49%. Moreover, the IC50 is more than 50 µM in the assay with SK-OV-3, 0.08 µM in the assay on A549, more than 50 µM in the assay with HEK293 and more than 50 µM in the assay on MRC5.

For the molecule `Fc1ccc([C@@H]2C[C@H](c3ccccc3)c3cccc(P(=S)(c4ccccc4)c4ccccc4)c3N2)cc1`, the inhibition amounted to 39% in assay [1], 41% in assay [2] and 37% in assay [3]. The 50% inhibitory concentration (IC50) with SK-OV-3 was more than 50 µM; in the assay with A549 it was 0.27 µM; in the assay with HEK293 it was more than 50 µM; in the assay with MRC5, more than 50 µM.

Consider `Fc1ccc(-c2cc(-c3ccc(F)cc3)c3cccc(P(=S)(c4ccccc4)c4ccccc4)c3n2)cc1`, for which the IC50 in the assay with SK-OV-3, in the assay on A549, in the assay on HEK293 and in the assay on MRC5 was more than 50 µM in each case.

With `COc1ccccc1-c1cc(-c2ccccc2)c2cccc(P(=O)(c3ccccc3)c3ccccc3)c2n1`, the inhibition in assay [1] is 83%; in assay [2], 90%; in assay [3], 63%. Also, the concentration for half-maximal inhibition (IC50) with SK-OV-3 is 13.1 µM; with A549, 3.11 µM; with HEK293 it was 24.1 µM; in the assay with MRC5 it was more than 50 µM.

Turning to `O=P(c1ccccc1)(c1ccccc1)c1cccc2c(-c3ccccc3)cc(-c3ccc(F)cc3)nc12`, the inhibition was determined as 28% in assay [1], 28% in assay [2] and 25% in assay [3]. Also, the IC50 is 8.16 µM with SK-OV-3, 2.26 µM in the assay with A549, 17.2 µM in the assay with HEK293 and more than 50 µM in the assay with MRC5.

In the case of `COc1ccc([C@@H]2C[C@H](c3ccc(C)cc3)c3cccc(P(c4ccccc4)c4ccccc4)c3N2)cc1`, the inhibition in assay [1], in assay [2] and in assay [3] was 52% each time. Moreover, the IC50 in the assay with SK-OV-3 is more than 50 µM; in the assay with A549, 2.48 µM; in the assay with HEK293 it was more than 50 µM; in the assay on MRC5, more than 50 µM.
